# “And” between values parts separate entries of the source, which are not always exact repeats. Equal entries are not always repeated. Where two headings read alike, the source gives them in different places.
# What was measured:
# [1] = test system: advanced solid tumors; details: cited from earlier work
# [2] = twice daily x 5 doses for 2 weeks, in 3-week cycles; cited from earlier work
# [3] = human, in vivo
# [4] = test system: advanced solid tumors; assay: Phase 1 trial of adavosertib: tumor response by RECIST 1.1
# [5] = test system: PKMYT1; details: cited from earlier work
# [6] = test system: pHH3, γH2AX, RAD51, pNbs1; assay: DNA damage response and mitosis markers in paired tumor biopsies; type: in vivo, patients
# Procedure, shortened: (§1)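 Expansion-cohort patients got 300 mg once daily on days 1-5 and 8-12 of 21-day cycles, with prophylactic anti-emetics. Paired 18-gauge core needle tumor biopsies were taken on C1D1 and C1D8 before the daily dose, after the 72-h dosing pause on days 6-7. Nuclear marker levels were assessed. pY15-Cdk, γH2AX and pNbs1 were reported as percent nuclear area positive. Patients were grouped by baseline pY15-Cdk.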
# [7] = test system: Wee1 kinase; assay: Nuclear pY15-Cdk1/2 in paired tumor biopsies; type: in vivo, patients
# Procedure, shortened: as §1
# [8] = Plasma pharmacokinetics of adavosertib; details: human, oral, 300 mg
# [9] = test system: recurrent uterine serous carcinoma; details: adavosertib monotherapy; cited from earlier work
# [10] = test system: phospho-Cdk1; details: chemotherapy combinations, cited from earlier work
# [11] = test system: Wee1 kinase; details: cited from earlier work
smiles,measurement,setting,value
C=CCn1c(=O)c2cnc(Nc3ccc(N4CCN(C)CC4)cc3)nc2n1-c1cccc(C(C)(C)O)n1 [adavosertib],"Overall response rate, twice-daily adavosertib","[1]; 25 enrolled patients, 90% confidence interval [1%, 23%]",8%
same,"PRs, twice-daily adavosertib",[1]; among 25 enrolled patients,2 patients
same,"MTD, twice-daily regimen",[2],225 mg
same,Plasma concentrations day 5 versus day 1,[3],higher on day 5 compared to day 1
same,"Median number of treatment cycles, patients with SD","[4]; 20 patients, range 2-26",4 cycles
same,Patients with SD receiving ≥ 11 cycles of treatment,[4]; of 20 patients with SD,5 patients
same,Patients with best response of SD for ≥ 9 months,[4]; once-daily adavosertib,5 patients
same,Overall response rate,"[4]; once-daily adavosertib, 42 enrolled patients, 90% confidence interval [6%, 26%]",14%
same,Patients with PR at the 400 mg dose level,"[4]; out of the 3 enrolled, both ovarian cancer, dose-reduced to 300 mg",2 patients
same,Patients with PR at the MTD (300 mg),[4]; out of the 26 enrolled at the MTD,4 patients
same,"Alanine aminotransferase increased, Grade 1-2 (%)","human, in vivo",11 (26%) patients (%)
same,"Anemia, Grade 1-2 (%)","human, in vivo",20 (47%) patients (%)
same,"Anemia, Grade 3 (%)","human, in vivo",9 (21%) patients (%)
same,"Anemia, any-grade","human, in vivo",69%
same,"Anemia, ≥ grade 3","human, in vivo",21%
same,"Anorexia, Grade 1-2 (%)","human, in vivo",17 (40%) patients (%)
same,"Aspartate aminotransferase increased, Grade 1-2 (%)","human, in vivo",11 (26%) patients (%)
same,"Dehydration, Grade 1-2 (%)","human, in vivo",5 (12%) patients (%)
same,"Dehydration, Grade 3 (%)","human, in vivo",1 (2%) patients (%)
same,"Diarrhea, Grade 1-2 (%)","human, in vivo",25 (60%) patients (%)
same,"Diarrhea, Grade 3 (%)","human, in vivo",2 (5%) patients (%)
same,Dose-limiting toxicities (type),"human, in vivo",grade 4 hematological toxicity and grade 3 fatigue
same,"Fatigue, Grade 1-2 (%)","human, in vivo",19 (45%) patients (%)
same,"Fatigue, Grade 3 (%)","human, in vivo",3 (7%) patients (%)
same,"Febrile neutropenia, Grade 3 (%)","human, in vivo",1 (2%) patients (%)
same,"Gastrointestinal adverse events (nausea, vomiting, diarrhea) that were ≥ grade 3","human, in vivo",≤ 12%
same,"Hypoalbuminemia, Grade 1-2 (%)","human, in vivo",9 (21%) patients (%)
same,"Hypocalcemia, Grade 1-2 (%)","human, in vivo",3 (7%) patients (%)
same,"Hypocalcemia, Grade 3 (%)","human, in vivo",1 (2%) patients (%)
same,"Hypocalcemia, grade 3 incidence","human, in vivo",2%
same,"Hypokalemia, Grade 1-2 (%)","human, in vivo",5 (12%) patients (%)
same,"Hypokalemia, Grade 3 (%)","human, in vivo",1 (2%) patients (%)
same,"Hypokalemia, grade 3 incidence","human, in vivo",2%
same,"Hypomagnesemia, Grade 1-2 (%)","human, in vivo",7 (17%) patients (%)
same,"Hypomagnesemia, Grade 3 (%)","human, in vivo",1 (2%) patients (%)
same,"Hypomagnesemia, grade 3 incidence","human, in vivo",2%
same,"Hyponatremia, Grade 1-2 (%)","human, in vivo",8 (19%) patients (%)
same,"Hyponatremia, Grade 3 (%)","human, in vivo",1 (2%) patients (%)
same,"Hyponatremia, grade 3 incidence","human, in vivo",2%
same,"Hypophosphatemia, Grade 1-2 (%)","human, in vivo",10 (24%) patients (%)
same,"Hypophosphatemia, Grade 3 (%)","human, in vivo",6 (14%) patients (%)
same,"Hypophosphatemia, ≥ grade 3","human, in vivo",14%
same,"Leukopenia, Grade 1-2 (%)","human, in vivo",12 (29%) patients (%)
same,"Leukopenia, Grade 3 (%)","human, in vivo",5 (12%) patients (%)
same,"Leukopenia, Grade 4 (%)","human, in vivo",4 (10%) patients (%)
same,"Leukopenia, grade 4 events","human, in vivo",10%
same,"Leukopenia, ≥ grade 3","human, in vivo",21%
same,"Lymphopenia, Grade 1-2 (%)","human, in vivo",18 (43%) patients (%)
same,"Lymphopenia, Grade 3 (%)","human, in vivo",12 (29%) patients (%)
same,"Lymphopenia, any-grade","human, in vivo",71%
same,"Lymphopenia, ≥ grade 3","human, in vivo",29%
same,"Median duration until recovery, grade 3/4 leukopenia","human, in vivo",5 days
same,"Median duration until recovery, grade 3/4 lymphopenia","human, in vivo",18 days
same,"Median duration until recovery, grade 3/4 neutropenia","human, in vivo",5 days
same,"Nausea, Grade 1-2 (%)","human, in vivo",31 (74%) patients (%)
same,"Nausea, Grade 3 (%)","human, in vivo",3 (7%) patients (%)
same,"Nausea, any grade, patients","human, in vivo",81%
same,"Nausea, vomiting, or diarrhea, each, patients","human, in vivo",> 60%
same,"Neutropenia, Grade 1-2 (%)","human, in vivo",5 (12%) patients (%)
same,"Neutropenia, Grade 3 (%)","human, in vivo",4 (10%) patients (%)
same,"Neutropenia, Grade 4 (%)","human, in vivo",5 (12%) patients (%)
same,"Neutropenia, grade 4 events","human, in vivo",12%
same,"Thrombocytopenia, Grade 1-2 (%)","human, in vivo",13 (31%) patients (%)
same,"Thrombocytopenia, Grade 3 (%)","human, in vivo",5 (12%) patients (%)
same,"Thrombocytopenia, Grade 4 (%)","human, in vivo",1 (2%) patients (%)
same,"Thrombocytopenia, grade 4 events","human, in vivo",2%
same,"Vomiting, Grade 1-2 (%)","human, in vivo",24 (57%) patients (%)
same,"Vomiting, Grade 3 (%)","human, in vivo",5 (12%) patients (%)
same,DLTs at dose levels other than 400 mg QD,in vivo,No DLTs
same,Recommended phase 2 dose (RPh2D),once daily on days 1-5 and 8-12 in 21-day cycles,300 mg
same,"Upper respiratory infection, Grade 3 (%)","once-daily adavosertib, n = 42 patients",1 (2%) patients (%)
same,Inhibition of PKMYT1,[5],does not substantially inhibit PKMYT1
same,Nuclear pHH3 levels between baseline and C1D8,[6]; 8 patients,generally unchanged
same,Changes in tumor levels of nuclear RAD51,"[6]; 8 patients, baseline vs C1D8",None of the 8 patients evaluable for pharmacodynamic response showed changes
same,Levels of DNA repair markers (γH2AX and/or pNbs1) at C1D8,[6]; both patients with significantly decreased pY15-Cdk,significant increases
same,"pHH3 positivity at C1D8, patient 1010056","[6]; from 1.1% at baseline, best response PD, p < 0.0001",4.1 % cells positive
same,Increases in nuclear pY15-Cdk at C1D8,"[7]; 4 of 5 patients with low baseline pY15-Cdk (≤ 2.2% NAP), p < 0.0001",192%-1094%
same,Patients with tumor pY15-Cdk levels higher than baseline on C1D8 (pre-dose),[7]; of 8 patients with evaluable biopsy pairs (of 5 with low baseline),4 patients
same,concentration at 72 h,[8],> 5 nM
same,Preliminary overall response rate,[9],29%
same,Target suppression (phospho-Cdk1 attenuation),[10]; adavosertib twice daily at 25 mg,not at 25 mg
same,Target suppression (phospho-Cdk1 attenuation),[10]; adavosertib twice daily at 200 mg or 225 mg,significant target suppression
same,"Reduction of nuclear pY15-Cdk, twice-daily arm, individual patients","[11]; 2-5 hours after dose 5, 2 of 2 patients",84% and 90%
same,"Wee1 kinase suppression (pY15-Cdk1/2 reduction), twice-daily arm",[11]; tumor biopsies 2-5 hours after the fifth dose,80-90%
